Laboratory results as given in publication PMC7127161 (Bioorganic & Medicinal Chemistry, 2014).

Columns and labels:
[1] = tested on: CEM cells; assay: Cytostatic properties in human T-lymphocyte; format: cell-based; conditions: concentration required to reduce CEM cell proliferation by 50%
In short: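 Cytostatic assay: (5–7.5) × 104 CEM cells per well with test compound. Cells proliferate 72 h at 37 °C in humidified, CO2-controlled air, then are counted in a Coulter counter. The 50% value is the concentration that inhibits cell proliferation by 50%.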

[2] = tested on: HIV-1(IIIB); assay: Anti-HIV-1 activity; format: cell-based; conditions: CEM cells, HIV-1 and HIV-2
In short: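 CEM cells (~3 × 10^5 cells/mL) infected with HIV-1(IIIB) at 100 CCID50 per mL, with dilutions of test compound. Incubated 4–5 days at 37 °C in humidified, CO2-controlled air. Giant (syncytium) cell formation scored under the microscope. EC50 is the concentration that inhibits HIV-induced cytopathic effect by 50%.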

[3] = tested on: Sindbis virus; assay: Antiviral activity against Sindbis virus in Vero cell cultures; format: cell-based; conditions: at 100 μM
[4] = tested on: vesicular stomatitis virus (VSV); format: cell-based
[5] = tested on: herpes simplex virus type 1 (HSV-1); assay: Antiviral activity against HSV-1 in HEL cell cultures; format: cell-based; conditions: at 100 μM
[6] = tested on: respiratory syncytial virus (RSV); assay: Antiviral activity against RSV in HeLa cell cultures; format: cell-based; conditions: at 100 μM
[7] = tested on: Coxsackie virus B4; assay: Antiviral activity against Coxsackie virus B4 in HeLa cell cultures; format: cell-based; conditions: at 100 μM
[8] = tested on: HSV-2; assay: Antiviral activity against HSV-2 in HEL cell cultures; format: cell-based; conditions: at 100 μM
[9] = tested on: influenza virus B; format: cell-based
[10] = tested on: influenza virus A (H1N1); format: cell-based
[11] = tested on: parainfluenza virus-3; assay: Antiviral activity against parainfluenza virus-3 in Vero cell cultures; format: cell-based; conditions: at 100 μM
[12] = tested on: HIV-1 (NL4.3); assay: Anti-HIV-1 activity; format: cell-based; conditions: MT-4 cells
[13] = tested on: reovirus-1; assay: Antiviral activity against reovirus-1 in Vero cell cultures; format: cell-based; conditions: at 100 μM
[14] = tested on: feline herpesvirus; assay: Antiviral activity against feline herpesvirus in CrFK cell cultures; format: cell-based; conditions: at 100 μM
[15] = tested on: vaccinia virus; format: cell-based
[16] = tested on: influenza virus A (H3N2); format: cell-based
[17] = tested on: feline corona virus; assay: Antiviral activity against feline corona virus in CrFK cell cultures; format: cell-based; conditions: at 100 μM
[18] = tested on: Reverse transcriptase; assay: Activity against reverse transcriptase; format: biochemical; conditions: data not shown
[19] = tested on: Punta Toro virus; assay: Antiviral activity against Punta Toro virus in Vero cell cultures; format: cell-based; conditions: at 100 μM

(3S,4R)-3-(Benzyloxycarbonyl)-4-(benzyloxycarbonylmethyl)cyclopentenol [Compound 11]
CC50 [1]: 110 ± 4.2 µM
anti-HIV-1 or anti-HIV-2 activity (in words) [2]: not active

OC[C@H]1[C@H](O)CC[C@@H]1O [Compound 15, 2-hydroxymethyl-3-hydroxycyclopentanol]
activity against Sindbis virus [3]: did not show any measurable activity
activity against vesicular stomatitis virus (VSV) [4]: did not show any measurable activity
activity against herpes simplex virus type 1 (HSV-1) [5]: did not show any measurable activity
activity against respiratory syncytial virus (RSV) [6]: did not show any measurable activity
activity against Coxsackie virus B4 [7]: did not show any measurable activity
activity against HSV-2 [8]: did not show any measurable activity
activity against influenza virus B [9]: did not show any measurable activity
activity against influenza virus A (H1N1) [10]: did not show any measurable activity
activity against parainfluenza virus-3 [11]: did not show any measurable activity
antiviral activity against HIV-1 and HIV-2 in MT-4 cell cultures (in words) [12]: confirmed at low micromolar concentrations
activity against reovirus-1 [13]: did not show any measurable activity
activity against feline herpesvirus [14]: did not show any measurable activity
activity against vaccinia virus [15]: did not show any measurable activity
activity against influenza virus A (H3N2) [16]: did not show any measurable activity
activity against feline corona virus [17]: did not show any measurable activity
activity against reverse transcriptase [18]: inactive
activity against Punta Toro virus [19]: did not show any measurable activity

CCCCCOC(=O)[C@H](C)NP(=O)(Oc1ccccc1)O[C@@H]1CC[C@H](O)[C@H]1CO (stereo partly drawn) [Compound 17b, (1R,2R,3S)-3-Hydroxy-2-(hydroxymethyl)cyclopentyl-1-O-phenyl-(pentoxy-L-alaninyl)-phosphate]
antiviral activity against HIV-1 and HIV-2 in MT-4 cell cultures (in words) [12]: devoid of any significant antiviral activity

OC[C@H]1CC(O)C[C@@H]1O (stereo partly drawn) [Compound 14, (3S,4R)-3-hydroxy-4-hydroxymethyl cyclopentanol]
anti-HIV-1 or anti-HIV-2 activity (in words) [2]: not active

C[C@H](NP(=O)(Oc1cccc2ccccc12)O[C@@H]1CC[C@H](O)[C@H]1CO)C(=O)OCC(C)(C)C (stereo partly drawn) [Compound 17a, (1R,2R,3S)-3-Hydroxy-2-(hydroxymethyl)cyclopentyl-1-O-naphthyl-(neopentyl-L-alaninyl)-phosphate]
antiviral activity against HIV-1 and HIV-2 in MT-4 cell cultures (in words) [12]: devoid of any significant antiviral activity

(1R,2S,3S)-3-(Benzyloxycarbonyl)-2-(benzyloxycarbonylmethyl)cyclopentanol [Compound 13]
CC50 [1]: 94 ± 4.2 µM
activity against reverse transcriptase [18]: inactive
